Laboratory results taken from ChEMBL document CHEMBL4219124, “Alleviating CYP and hERG liabilities by structure optimization of dihydrofuran-fused tricyclic benzo[d]imidazole series - Potent, selective and orally efficacious microsomal prostaglandin E synthase-1 (mPGES-1) inhibitors: Part-2” (Bioorg Med Chem Lett, 2018).

Key:
Canis familiaris = assay: Toxicity in Beagle dog assessed as emesis at 10 mg/kg, po; format: organism-based, Canis lupus familiaris; conditions: in vivo
Cavia porcellus [1] = assay: Analgesic activity in Dunkin-Hartley guinea pig hyperalgesia pain model assessed as inhibition of LPS-induced hyperalgesia at 10 mg/kg, po administered 2 hrs prior to LPS challenge measured after 4.5 hrs relative to control; format: functional
Summary of the method: (§1)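 Guinea pigs received compound orally, once daily, at 10, 30 or 100 mg/kg, 2 h before LPS was injected into the plantar surface of the right paw. Saline-injected animals served as the comparison for thermal hyperalgesia. Plasma and brain drug levels taken 7 h after dosing, mean of n = 6–9 per group, from a single experiment.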

Cavia porcellus [2] = assay: Analgesic activity in Dunkin-Hartley guinea pig hyperalgesia pain model assessed as inhibition of LPS-induced hyperalgesia at 100 mg/kg, po administered 2 hrs prior to LPS challenge measured after 4.5 hrs relative to control; format: functional; summary of the method: as §1
[3] = Drug uptake in brain of Dunkin-Hartley guinea pig LPS-induced hyperalgesia pain model at 30 mg/kg, po administered 2 hrs prior to LPS challenge measured 7 hrs post dose; format: ADME, organism-based, Cavia porcellus; conditions: read-out: Drug uptake; summary of the method: as §1
[4] = Drug uptake in brain of Dunkin-Hartley guinea pig LPS-induced hyperalgesia pain model at 10 mg/kg, po administered 2 hrs prior to LPS challenge measured 7 hrs post dose; format: ADME, organism-based, Cavia porcellus; conditions: read-out: Drug uptake; summary of the method: as §1
[5] = Ratio of drug uptake in brain to plasma of Dunkin-Hartley guinea pig LPS-induced hyperalgesia pain model at 30 mg/kg, po administered 2 hrs prior to LPS challenge measured 7 hrs post dose; format: ADME, organism-based, Cavia porcellus; conditions: read-out: BPR
Summary of the method: (§2)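 Guinea pigs dosed orally at 10, 30 or 100 mg/kg 2 h before intraplantar LPS in the right hind paw; thermal hyperalgesia scored. Plasma (ng/mL) and brain (ng/g) levels taken 7 h post dose; brain/plasma ratio computed. Means of 6–9 animals per group, single experiment.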

[6] = Ratio of drug uptake in brain to plasma of Dunkin-Hartley guinea pig LPS-induced hyperalgesia pain model at 100 mg/kg, po administered 2 hrs prior to LPS challenge measured 7 hrs post dose; format: ADME, organism-based, Cavia porcellus; conditions: read-out: BPR; summary of the method: as §2
[7] = Ratio of plasma concentration in Dunkin-Hartley guinea pig LPS-induced hyperalgesia pain model to IC50 for mPGES1 in guinea pig whole blood; format: ADME; conditions: in vivo
Cavia porcellus [8] = assay: Analgesic activity in Dunkin-Hartley guinea pig MIA-induced osteoarthritic pain model assessed as reversal of incapacitance at 100 mg/kg, po administered on day 3 measured 6 to 7 hrs post dose relative to control; format: functional
Summary of the method: (§3)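 Day 0: monoiodoacetate injected into the right shoulder joint of guinea pigs; saline-injected animals as comparison. Day 3: compound given orally at 100, 250 or 500 mg/kg, and weight-bearing incapacitance on the injected forelimb measured. Plasma sampled at the PD time point, n = 6–8 per group, single experiment.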

Cavia porcellus [9] = assay: Analgesic activity in Dunkin-Hartley guinea pig MIA-induced osteoarthritic pain model assessed as reversal of incapacitance at 250 mg/kg, po administered on day 3 measured 6 to 7 hrs post dose relative to control; format: functional; summary of the method: as §3
Cavia porcellus [10] = assay: Analgesic activity in Dunkin-Hartley guinea pig MIA-induced osteoarthritic pain model assessed as reversal of incapacitance at 500 mg/kg, po administered on day 3 measured at 6 to 7 hrs relative to control; format: functional; summary of the method: as §3
[11] = Plasma concentration in Dunkin-Hartley guinea pig MIA-induced osteoarthritic pain model at 250 mg/kg, po measured 2 hrs post dose; format: ADME, organism-based, Cavia porcellus
Summary of the method: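 Intra-articular MIA into the right shoulder joint on day 0; oral dosing at 100, 250 or 500 mg/kg on day 3, incapacitance (forelimb weight bearing) measured. Plasma concentration sampled 2 h post dose. Means of 6–8 animals per group, single experiment.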

[12] = Ratio of plasma concentration in Dunkin-Hartley guinea pig MIA-induced osteoarthritic pain model to IC50 for mPGES1 in guinea pig whole blood; format: ADME; conditions: in vivo
[13] = Ratio of plasma concentration in Dunkin-Hartley guinea pig MIA-induced osteoarthritic pain model to IC50 for mPGES1 in human whole blood; format: ADME; conditions: in vivo

With `CC1(C)Cc2c(c(C(=O)Nc3ccc(F)c(C(F)(F)F)c3)cc3nc(Nc4c(F)cccc4Cl)[nH]c23)O1` the Activity (Canis familiaris) was “Non-Toxic”, the inhibition in vivo at 10 mg/kg (Cavia porcellus [1]) was 20% and the inhibition in vivo at 100 mg/kg (Cavia porcellus [2]) was 66%. The concentration at 7 h [3] was 87 ng/g, the concentration at 7 h [4] was 96 ng/g and the Kp at 7 h [5] was 0.6. For the same compound, the Kp at 7 h [6] was 1.06, the Ratio [7] was 2 and the Activity (Cavia porcellus [8]) was 48%. It also gave an Activity (Cavia porcellus [9]) of 73%, an Activity (Cavia porcellus [10]) of 83% and a concentration at 2 h [11] of 1510 ng/mL. For the same compound, the Ratio [12] was 7 and the Ratio [13] was 17.
